For one compound, Activity, Drug uptake and inhibition results are on record in ChEMBL document CHEMBL5634162, “Cyclohexylalanine-Containing α-Helical Amphipathic Peptide Targets Cardiolipin, Rescuing Mitochondrial Dysfunction in Kidney Injury” (J Med Chem, 2024).

For data set [1], the system named is Mus musculus. Kind of data set: Protection against colistin-induced nephrotoxicity in C57BL/6 mouse model assessed as increase in SOD-1 level at 1 mg/kg, ip administered once every other day measured after 7 days by IHC analysis. The following applies: time 7.0 day. Format: functional, organism-based. The method, boiled down: (§1)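 Male C57BL/6 mice, 7 weeks: colistin 20 mg/kg sc daily for 7 days, peptide 1 mg/kg ip once every other day, n = 5 per group. Day-7 kidney sections, citrate antigen retrieval, immunohistochemistry with HRP polymer secondary and hematoxylin counterstain; PAS and Masson's trichrome for damage.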

Data set [2] relates to Mus musculus. Kind of data set: Protection against colistin-induced nephrotoxicity in C57BL/6 mouse model assessed as reduction in P-21 level at 1 mg/kg, ip administered once every other day measured after 7 days by IHC analysis. Format: functional, organism-based. The following applies: time 7.0 day. The method, boiled down: as §1
The subject of data set [3] is Epithelial cell. Kind of data set: Induction of H2O2-reduced ATP production in human tubular epithelial cells at 10 to 20 nM incubated for 3 hrs followed by H2O2 measured after 1 hr by fluorescene based analysis. The format is functional. The following applies: dose 10-20 nM, time 4.0 hrs.
In data set [4] the test system is Mus musculus. Kind of data set: Protection against colistin-induced nephrotoxicity in C57BL/6 mouse model assessed as appearance of cristae formation in mitochondria of kidney at 1 mg/kg, ip administered once every other day measured after 7 days by TEM analysis. The settings on record: time 7.0 day. Format: functional, organism-based. The method, boiled down: (§2)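 Male C57BL/6 mice, 7 weeks, given colistin 20 mg/kg sc daily for 7 days with peptide 1 mg/kg ip once every other day, n = 5 per group; kidney mitochondria examined by TEM.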

In data set [5] the test system is Mus musculus. In words: Protection against colistin-induced nephrotoxicity in C57BL/6 mouse model assessed as reduction in tubular dilation at 1 mg/kg, ip administered once every other day measured after 7 days by […] analysis. The format is functional, organism-based. The following applies: time 7.0 day. The essentials:
(§3)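 Seven-week-old male C57BL/6 mice got colistin 20 mg/kg SC daily for 7 days plus peptide 1 mg/kg intraperitoneally every other day; groups of n = 5 (control, colistin, colistin + peptide). Kidneys were taken at day 7. Cytochrome C was detected by immunohistochemistry (citrate antigen retrieval, HRP-polymer detection, hematoxylin counterstain). Sections were also stained with PAS and Masson's trichrome to score histologic damage and fibrosis.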

Data set [6] is described as follows: Drug localization in H2O2-damaged mitochondria of human tubular epithelial cells pretreated for 3 hrs followed by H2O2 addition measured after 30 mins by fluorescence based analysis. The format is ADME. The settings on record: epithelial cell, time 3.5 hrs.
Data set [7] deals with Mus musculus. In words: Protection against colistin-induced nephrotoxicity in C57BL/6 mouse model assessed as reduction in tubular casts at 1 mg/kg, ip administered once every other day measured after 7 days by […] analysis. Format: functional, organism-based. The following applies: time 7.0 day. The essentials: as §3
For the next data set, the system named is HeLa. In words: Induction of antimycin A-reduced ATP production in human HeLa cells incubated for 3 hrs followed by antimycin A addition measured after 3 hrs by luminescence based analysis. The format is functional, cell-based. The settings on record: dose 10-20 nM, time 6.0 hrs. The essentials:
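Cellular ATP measured by luminescence with an ATP detection kit after peptide pretreatment.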

A further data set concerns Lipid bilayer. Kind of data set: Binding affinity to cardiolipin-rich POPC/POPE by SPR analysis.
Data set [8] concerns Epithelial cell. In words: Reversal of H2O2-induced p16 mRNA level in human tubular epithelial cells at 10 to 100 nM by qPCR analysis. Format: functional, cell-based. The settings on record: dose 10-100 nM.
The subject of data set [9] is Mus musculus. Kind of data set: Protection against […] C57BL/6 mouse model assessed as increase in NQO-1 mRNA level at 1 mg/kg, ip administered thrice a week prior to induction of bilateral ischemia-reperfusion injury measured after 6 days by qPCR analysis. The settings on record: time 6.0 day. Format: functional, organism-based.
The subject of data set [10] is Epithelial cell. In words: Induction of H2O2-reduced mitochondrial membrane potential in human tubular epithelial cells at 20 to 60 nM pretreated for 3 hrs followed by H2O2 addition measured after 30 mins by fluorescence based analysis. The following applies: dose 20-60 nM. Format: functional. The essentials: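 hTECs given peptide 3 h then H2O2 1 mM for 30 min; TMRE 600 nM for 15 min, washed, HBSS, plate reader at 37 °C (Ex/Em 525/575 nm).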

Data set [11] has as its system Mus musculus. Kind of data set: Protection against colistin-induced nephrotoxicity in C57BL/6 mouse model assessed as reduction in blood BUN level at 1 mg/kg, ip administered once every other day measured upto 7 days. Format: functional, organism-based. The following applies: time <= 7.0 day. The method, boiled down:
(§4)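 Male C57BL/6 mice, 7 weeks: colistin 20 mg/kg sc daily for 7 days, peptide 1 mg/kg ip every other day, n = 5 per group. BUN by autoanalyzer and creatinine by modified Jaffe reaction after 7 days; mean ± SEM.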

Data set [12] is described as follows: Drug localization in mitochondria of human HeLa cells at EC50 incubated for 3 hrs by fluorescence based assay. The format is ADME.
A short description of data set [13]: Drug uptake in CCCP-damaged mitochondria of human HeLa cells at 100 nM by MitoTracker probe based assay. The format is ADME. The following applies: 16 min, 0.1 µM, TDE = time-dependent effect. The essentials: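 HeLa cells given TAMRA-labelled peptide 100 nM for 3 h with MitoTracker staining; mitochondria damaged with 20 μM CCCP (30 min) or by CCCP during time-lapse confocal imaging. Red/green Pearson r calculated.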

For data set [14], the system named is Mus musculus. In words: Protection against colistin-induced nephrotoxicity in C57BL/6 mouse model assessed as reduction in blood creatinine level at 1 mg/kg, ip administered once every other day measured upto 7 days. The format is functional, organism-based. The following applies: time <= 7.0 day. The method, boiled down:
as §4

The subject of data set [15] is Mus musculus. Kind of data set: Protection against […] C57BL/6 mouse model assessed as increase in SOD-1 level at 1 mg/kg, ip administered thrice a week prior to induction of bilateral ischemia-reperfusion injury measured after 6 days by IHC analysis. The format is functional, organism-based. The following applies: time 6.0 day.
Data set [16] in a line: Drug localization in cytosol of human HeLa cells at 100 nM incubated for 3 hrs in presence of CCCP by NAO probe based analysis. Format: ADME, subcellular. The following applies: 0.1 µM. The method, boiled down:
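HeLa cells given TAMRA-labelled peptide 100 nM for 3 h and cardiolipin stained with NAO (100 nM, 1 h), with or without 20 μM CCCP for 30 min; LysoTracker 50 nM. Confocal images, Pearson r from five independent images (63×) per condition.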

The test system of data set [17] is Mus musculus. In words: Protection against […] C57BL/6 mouse model assessed as increase in ATP6 mRNA level at 1 mg/kg, ip administered thrice a week prior to induction of bilateral ischemia-reperfusion injury measured after 6 days by qPCR analysis. The format is functional, organism-based. The settings on record: time 6.0 day.
In data set [18] the test system is Epithelial cell. In words: Reversal of H2O2-induced IL-18 mRNA level in human tubular epithelial cells at 10 to 100 nM by qPCR analysis. The format is functional, cell-based. The following applies: dose 10-100 nM.
Data set [19] deals with Mus musculus. In words: Protection against colistin-induced nephrotoxicity in C57BL/6 mouse model assessed as appearance of compact cristae in mitochondria of kidney at 1 mg/kg, ip administered once every other day measured after 7 days by TEM analysis. The format is functional, organism-based. The settings on record: time 7.0 day. The essentials:
as §2

In data set [20] the test system is Epithelial cell. In words: Inhibition of H2O2-induced apoptosis in human tubular epithelial cells at 10 to 100 nM by Annexin V-FITC/PI staining based flow cytometry. Format: functional. The settings on record: dose 10-100 nM. The essentials:
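hTECs exposed to H2O2 0.5 mM; annexin V-FITC/propidium iodide staining 15 min at room temperature in the dark, apoptosis and necrosis percentages by flow cytometry.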

The next data set has as its system Mitochondria. Kind of data set: Inhibition of antimycin A-induced mitochondrial ROS generation in human HeLa cells incubated for 190 mins followed by antimycin A addition measured after 90 mins by MitoSOX probe based analysis. The format is functional. The settings on record: dose lower […], dose upper 10.0 nM. The essentials: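 HeLa cells seeded, stained 24 h later with MitoSOX 5 μM for 10 min, washed, HBSS, read on plate reader at 37 °C (Ex/Em 510/580 nm).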

The structures appear in SMILES notation. The source made the active and inactive calls. No cut-off for these calls is given here. Where a SMILES comes first, the peptide text is derived from it. Bridges are numbered along the chain shown (N, C = ends). Roman numbers before positions name the chains, in order. [ ]: non-standard residue; d: D form. The star is where a group is joined. 5TAMRA = CN(C)c1ccc2c(c1)Oc1cc(N(C)C)ccc1C21OC(=O)c2cc(C(=O)*)ccc21; Cha = N[C@@H](CC1CCCCC1)C(=O)O

Take `CC(=O)N[C@@H](CC1CCCCC1)C(=O)N[C@H]1CSSC[C@@H](C(=O)N[C@@H](CCCNC(=N)N)C(N)=O)NC(=O)[C@H](CC2CCCCC2)NC(=O)[C@H](CCCNC(=N)N)NC(=O)[C@H](CCCNC(=N)N)NC(=O)[C@H](CC2CCCCC2)NC(=O)[C@H](CC(C)C)NC(=O)[C@H](CCCNC(=N)N)NC(=O)[C@@H](NC(=O)[C@H](CC2CCCCC2)NC(=O)c2ccc3c(c2)C(=O)OC32c3ccc(N(C)C)cc3Oc3cc(N(C)C)ccc32)CSSC[C@@H](C(=O)N[C@@H](CCCNC(=N)N)C(N)=O)NC(=O)[C@H](CC2CCCCC2)NC(=O)[C@H](CCCNC(=N)N)NC(=O)[C@H](CCCNC(=N)N)NC(=O)[C@H](CC2CCCCC2)NC(=O)[C@H](CC(C)C)NC(=O)[C@H](CCCNC(=N)N)NC1=O` (I: Ac-[Cha]CRL[Cha]RR[Cha]CR-NH2 / II: 5TAMRA-[Cha]CRL[Cha]RR[Cha]CR-NH2; disulfide I:2-II:9, I:9-II:2): the outcome in the data set on Mus musculus [1], with Mus musculus [2], in the data set with Epithelial cell [3], in the data set with Mus musculus [4], in the data set on Mus musculus [5] and in the data set with Mus musculus [7] was Active. Also, the outcome with Lipid bilayer, in the data set on Epithelial cell [8], in the data set on Mus musculus [9], in the data set on Epithelial cell [10], in the data set on Mus musculus [11] and in the data set on Mus musculus [14] was Active. Besides, the outcome in the data set on Mus musculus [15], with Mus musculus [17], in the data set with Epithelial cell [18] and with Mus musculus [19] was Active. The Drug uptake entry in [6] is “Active”; in data set [12] it was 53%; in data set [13] it was “Tde”; in [16] it was “Active”. Besides, the Activity result in the data set with HeLa was “Dose-Dependent Effect”. Also, the inhibition result in the data set with Epithelial cell [20] was “Active”. For the same compound, in the data set with Mitochondria, the inhibition result was “Dose-Dependent Effect”.
